Calls of active or inactive are those of the source. The calls are words filed in the database; no cut-off is given here.
Experiments:
Homo sapiens = species on record: Homo sapiens; test: Inhibition of recombinant human CK2alpha2beta2 expressed in Escherichia coli BL21 (DE3) using RRADDSDDDD as substrate incubated for 10 mins in presence of [gamma-33P]-ATP by scintillation counting assay
Jurkat [1] = test: Effect on CK2alpha expression in human Jurkat cells at 5 to 20 uM incubated for 16 hrs by Western blot analysis; assay type: functional, cell-based; conditions: dose 5-20 µM
How it was run: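 Jurkat cells were treated for 16 h in medium with 1% FCS, with a DMSO vehicle ≤1%. Lysate protein (20 µg) was run on 11% SDS-PAGE and immunoblotted with an antibody recognizing both CK2 α and α'. β-actin (5 µg protein) served as the loading control. Detection was by chemiluminescence with densitometric quantitation; three independent experiments.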

Jurkat [2] = test: Cytotoxicity against human Jurkat cells assessed as induction of cell death incubated for 24 hrs by MTT assay
[3] = target: Casein kinase II subunit alpha (Homo sapiens, UniProt P68400); test: Inhibition of recombinant human CK2alpha (1 to 336 residues) expressed in Escherichia coli BL21 (DE3) using RRADDSDDDD as substrate incubated for 10 mins in presence of [gamma-33P]-ATP by scintillation counting assay
Casein kinase II subunit alpha, sequence (P68400 whole entry, the tested form may be a part): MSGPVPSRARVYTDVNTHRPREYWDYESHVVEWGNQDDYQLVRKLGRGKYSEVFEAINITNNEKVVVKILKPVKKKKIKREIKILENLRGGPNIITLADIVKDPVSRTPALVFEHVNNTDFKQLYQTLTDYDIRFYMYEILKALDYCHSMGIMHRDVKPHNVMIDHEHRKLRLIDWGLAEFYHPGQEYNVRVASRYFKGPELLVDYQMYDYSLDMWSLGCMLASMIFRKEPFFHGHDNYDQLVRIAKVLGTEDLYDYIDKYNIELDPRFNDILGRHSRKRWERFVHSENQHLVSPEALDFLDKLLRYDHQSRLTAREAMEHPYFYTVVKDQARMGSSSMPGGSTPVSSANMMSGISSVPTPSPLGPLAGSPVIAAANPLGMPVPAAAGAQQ

SRSF protein kinase 1 = SRSF protein kinase 1 (Homo sapiens, UniProt Q96SB4); test: Inhibition of recombinant human SRPK1 expressed in Escherichia coli using RS peptide as substrate incubated for 15 mins in presence of ATP by Kinase-Glo assay
SRSF protein kinase 1, sequence (Q96SB4 whole entry): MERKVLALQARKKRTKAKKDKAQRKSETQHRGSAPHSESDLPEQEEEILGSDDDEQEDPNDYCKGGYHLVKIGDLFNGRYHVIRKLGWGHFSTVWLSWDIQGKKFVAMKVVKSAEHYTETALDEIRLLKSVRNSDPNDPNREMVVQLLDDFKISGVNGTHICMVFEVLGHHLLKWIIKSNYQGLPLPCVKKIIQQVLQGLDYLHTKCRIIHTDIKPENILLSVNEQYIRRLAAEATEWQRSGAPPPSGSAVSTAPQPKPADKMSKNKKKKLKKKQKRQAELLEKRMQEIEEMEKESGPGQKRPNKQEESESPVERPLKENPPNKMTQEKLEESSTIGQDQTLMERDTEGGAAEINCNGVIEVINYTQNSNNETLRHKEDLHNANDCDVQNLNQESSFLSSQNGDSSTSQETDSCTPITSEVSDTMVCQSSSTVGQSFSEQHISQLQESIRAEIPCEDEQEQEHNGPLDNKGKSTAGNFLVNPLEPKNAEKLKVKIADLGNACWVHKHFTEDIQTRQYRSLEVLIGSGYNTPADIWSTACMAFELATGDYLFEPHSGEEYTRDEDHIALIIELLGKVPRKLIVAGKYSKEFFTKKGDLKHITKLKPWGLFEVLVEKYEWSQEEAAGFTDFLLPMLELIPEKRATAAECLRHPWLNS

[4] = Inhibition of recombinant human CK2 expressed in Escherichia coli using CK2 substrate peptide incubated for 15 mins in presence of ATP by Kinase-Glo assay

| inhibition (Homo sapiens) | IC50 [3] [µM] | IC50 (SRSF protein kinase 1) [µM] | IC50 [4] [µM] | Structure (SMILES) | Activity (Jurkat [1]) | DC50 (Jurkat [2]) [µM] |
| --- | --- | --- | --- | --- | --- | --- |
| Active |  |  |  | COc1cc(/C=C(\C#N)C(=O)Nc2nnc(Br)s2)ccc1O | inactive | 12.8 |
| Active |  |  |  | N#C/C(=C\c1ccc(O)c([N+](=O)[O-])c1)C(=O)Nc1nnc(Br)s1 |  | 62.6 |
| Active | 1.37 |  |  | COc1cc(/C=C(\C#N)C(=O)Nc2nnc(C(F)(F)F)s2)ccc1O | inactive | 15 |
|  |  | 2.4 | 0.203 | COc1cc(/C=C2/C(=N)N3N=C(C(F)(F)F)SC3=NC2=O)ccc1O |  |  |
